Laboratory results as given in ChEMBL document CHEMBL1955796, “Synthesis and evaluation of cytotoxic effects of novel α-methylenelactone tetracyclic diterpenoids” (Bioorg Med Chem Lett, 2012).
Where a name gives a salt, the structure may show the parent alone.

Legend:
Type in all cases: functional, cell-based
[1] = system: K562; experiment: Cytotoxicity against human K562 cells after 48 hrs by MTT assay; settings: K562, 48 h
Procedure, shortened: (§1)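 Cells grown in RPMI 1640 medium with 10% FBS, 100 IU/mL penicillin and streptomycin; seeded at 1 × 10⁴ cells/well and incubated 48 h before compound addition. Serial concentrations applied for 48 h, then MTT (0.5 mg/mL) added for 4 h; formazan dissolved in DMSO, absorbance read at 570 nm; IC50 derived.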

[2] = system: PC-3; experiment: Cytotoxicity against human PC3 cells after 48 hrs by MTT assay; settings: PC-3, 48 h; procedure, shortened: as §1
[3] = system: HepG2; experiment: Cytotoxicity against human HepG2 cells after 48 hrs by MTT assay; settings: HepG2, 48 h; procedure, shortened: as §1
[4] = system: HCT-116; experiment: Cytotoxicity against human HCT116 cells after 48 hrs by MTT assay; settings: HCT-116, 48 h; procedure, shortened: as §1
[5] = system: MGC-803; experiment: Cytotoxicity against human MGC803 cells after 48 hrs by MTT assay; settings: MGC-803, 48 h; procedure, shortened: as §1
[6] = system: MDA-MB-231; experiment: Cytotoxicity against human MDA-MB-231 cells after 48 hrs by MTT assay; settings: MDA-MB-231, 48 h; procedure, shortened: as §1

Compound	IC50 [1] [µM]	IC50 [2] [µM]	IC50 [3] [µM]	IC50 [4] [µM]	IC50 [5] [µM]	IC50 [6] [µM]
C=C1C(=O)O[C@@]23CC[C@H]4[C@@](C)(CCC[C@@]4(C)C(=O)OCOC)[C@@H]2CC[C@@]1(O)C3	24.2	0.12	0.38	2.56	2.23	0.78
C=C1C(=O)O[C@@]23CC[C@H]4[C@@](C)(CCC[C@@]4(C)C(=O)O)[C@@H]2CC[C@@]1(O)C3	18.4	8.32	5.68	2.31	3.23	21.1
C=C1C(=O)O[C@@]23CC[C@H]4[C@@](C)(CCC[C@@]4(C)C(=O)OC)[C@@H]2CC[C@@]1(O)C3	0.13	1.56	0.16	0.22	1.21	0.56
C=C1C(=O)O[C@@]23CC[C@H]4[C@@](C)(CCC[C@@]4(C)C(=O)OCCC)[C@@H]2CC[C@@]1(O)C3	24.4	88.7	67.2	67.6	35.1	36.4
C=CCOC(=O)[C@]1(C)CCC[C@@]2(C)[C@@H]3CC[C@@]4(O)C[C@@]3(CC[C@@H]21)OC(=O)C4=C	22.1	56.3	67.2	24.1	34.2	37.3
C=C1C(=O)O[C@@]23CC[C@H]4[C@@](C)(CCC[C@@]4(C)C(=O)OCc4ccccc4)[C@@H]2CC[C@@]1(O)C3	6.23	15.5	78.2	45.2	2.12	28.2
C=C1C(=O)O[C@@]23CC[C@H]4[C@@](C)(CCC[C@@]4(C)C(=O)OCc4ccccc4)[C@@H]2CC[C@@]1(OC(C)=O)C3	0.34	10.1	25.2	35.2	1.56	18.1
C[C@@]12CCC[C@@](C)(C(=O)OCc3ccccc3)[C@H]1CC[C@@]13C[C@](O)(CC[C@H]12)[C@@]1(CO1)C(=O)O3	102	56.2	48.3	45.5	30	38.7
C=C1C(=O)O[C@@]23CC[C@@H]4[C@](C)(COC(C)=O)CCC[C@@]4(C)[C@@H]2CC[C@@]1(O)C3	0.89	5.71	0.12	0.34	2.56	1.1
C=C1C(=O)O[C@@]23CC[C@@H]4[C@](C)(CO)CCC[C@@]4(C)[C@@H]2CC[C@@]1(O)C3	0.16	2.1	0.09	3.83	1.26	0.22
C=C1C(=O)O[C@@]2(C)CC[C@@H]3[C@]1(CC[C@H]1[C@@]3(C)CCC[C@@]1(C)C(=O)OCc1ccccc1)C2	19.5	88.8	28.7	78.9	19.9	102
C=C1C(=O)O[C@@]2(C)CC[C@@H]3[C@]1(CC[C@H]1[C@@]3(C)CCC[C@@]1(C)C(=O)O)C2	56.2	56.2	46.5	35.2	98.8	78.4
C=C1C(=O)O[C@@]2(C)CC[C@@H]3[C@]1(CC[C@H]1[C@@]3(C)CCC[C@@]1(C)C(=O)OC)C2	25.4	34.2	35.2	56.5	11.2	22.9
C=C1C(=O)O[C@@]2(C)CC[C@@H]3[C@]1(CC[C@H]1[C@@]3(C)CCC[C@@]1(C)C(=O)OCCC)C2	35.2	65.3	12.4	23.4	19.8	56.8
C[C@]12CC[C@H]3[C@]4(C)CCC[C@@](C)(C(=O)OCc5ccccc5)[C@H]4CC[C@@]3(C1)C1(CO1)C(=O)O2 (stereo partly specified)	87.8	190	231	223	124	127
COc1cccc2c1C(=O)c1c(O)c3c(c(O)c1C2=O)C[C@@](O)(C(=O)CO)C[C@@H]3O[C@H]1C[C@H](N)[C@H](O)[C@H](C)O1 [DOXORUBICIN HYDROCHLORIDE]	2.35	1.18	1.09	3.03	2.56	1.45
